Holding throughout (type): functional, cell-based
The nature of test [1]: Cytotoxicity against human KKU100 cells. In short, it runs like this:
(§1)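 SRB assay: cells seeded at 0.5–1.0 × 10^5 cells/mL and held 24 h at 37 °C. Compounds added in triplicate at final 0.025, 0.16, 0.8, 4 and 20 µg/well, with 0.1% DMSO as solvent control. Exposure was 72 h at 37 °C, plus a 1 h starting-cell plate. Cells fixed with TCA, stained with SRB, OD read at 510 nm. IC50 taken as 50% reduction of control protein increase.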

Test [2] is described as follows: Cytotoxicity against human KKU-M139 cells. In outline:
as §1

The nature of test [3]: Cytotoxicity against human KKU-M156 cells. In outline: as §1
The nature of test [4]: Cytotoxicity against human KKU-M213 cells. In outline:
as §1

Test [5] can be described thus: Cytotoxicity against human KKU-M214 cells. In outline: as §1
The test system of another test is KKU100. Kind of test: Cytotoxicity against human KKU100 cells at 75 uM.
In another test the test system is KKU-M139. The experiment in a line: Cytotoxicity against human KKU-M139 cells at 75 uM.
For the next test, the system named is KKU-M156. Kind of test: Cytotoxicity against human KKU-M156 cells at 75 uM.
In the next test the test system is KKU-M213. The experiment in a line: Cytotoxicity against human KKU-M213 cells at 75 uM.
A further test relates to KKU-M214. The experiment in a line: Cytotoxicity against human KKU-M214 cells at 75 uM.

The source made the active and inactive calls. No cut-off for these calls is given here.

Take `C/C1=C\CC(C)(C)C(C#N)CC(=O)/C(C)=C/CC1` (stereo not given): the IC50 in [1] was determined as 25.7 µM; in [2], 55.9 µM; in [3] it was 37.3 µM; in test [4], 45.1 µM; in [5], 54.5 µM.

As for `C/C1=C\CC(C)(C)/C=C/C(=O)/C(C)=C/CC1`, the outcome in the test on KKU100, in the test with KKU-M139, in the test with KKU-M156, in the test on KKU-M213 and in the test on KKU-M214 was inactive.

As to `C/C1=C\CC(C)(C)/C=C/C(=O)[C@H](C)[C@H](N(C)C)CC1`, the outcome with KKU100, in the test on KKU-M139, in the test on KKU-M156, in the test on KKU-M213 and in the test with KKU-M214 was inactive.

With `C/C1=C\CC(C)(C)C(C#N)CC(=O)[C@H](C)[C@H](N(C)C)CC1` (stereo not given in full), the result in the test on KKU100, in the test on KKU-M139, with KKU-M156, in the test on KKU-M213 and in the test with KKU-M214 was inactive.

`CCCCN(C(C)=O)[C@@H]1CC/C(C)=C/CC(C)(C)/C=C/C(=O)[C@@H]1C`: the outcome with KKU100, in the test with KKU-M139, in the test with KKU-M156, in the test with KKU-M213 and with KKU-M214 was inactive.

With `C/C1=C\CC(C)(C)/C=C/C(=O)[C@H](C)[C@H](N)CC1` (racemic), the IC50 in [1] amounted to 16.4 µM; in test [2], 63.3 µM; in [3], 69 µM; in test [4], 51.9 µM; in test [5], 59.6 µM.

On to `C/C1=C\CC[C@@]2(C)O[C@H]2CC(C)(C)/C=C/C1=O` (racemic), for which the IC50 in test [5] was 52.6 µM. Besides, the outcome in the test with KKU100, in the test on KKU-M139, in the test on KKU-M156 and in the test with KKU-M213 was inactive.

`C[C@H]1C(=O)/C=C/C(C)(C)C[C@@H]2O[C@]2(C)CC[C@H]1N` (racemic) displayed an IC50 in test [5] of 18.3 µM. The outcome in the test with KKU100, in the test with KKU-M139, in the test with KKU-M156 and in the test with KKU-M213 was inactive.

In [5], `C/C1=C\CC(C)(C)[C@H](C#N)CC(=O)[C@H](C)[C@H](C#N)CC1` (racemic) yielded an IC50 of 66.5 µM. Further, the outcome in the test on KKU100, in the test on KKU-M139, in the test on KKU-M156 and in the test on KKU-M213 was inactive.

Take `CCCCN[C@@H]1CC/C(C)=C/CC(C)(C)/C=C/C(=O)[C@@H]1C` (racemic): the IC50 in test [4] stood at 36.6 µM; in test [5] it was 41.6 µM. Also, the outcome in the test on KKU100, in the test on KKU-M139 and with KKU-M156 was inactive.

In the case of `CCCCN[C@@H]1CC/C(C)=C/CC(C)(C)/C=C/[C@H](O)[C@@H]1C` (racemic), the 50% inhibitory concentration (IC50) in test [1] came out at 35.3 µM; in test [2], 19.6 µM; in [3], 26.3 µM; in test [4], 27.2 µM; in test [5], 16.1 µM.

On to `CCCCN[C@@H]1CC[C@@]2(C)O[C@H]2CC(C)(C)/C=C/C(=O)[C@@H]1C` (racemic), for which the IC50 in test [1] amounted to 16.5 µM; in [3] it was 48.2 µM; in [4], 37.6 µM; in test [5], 51 µM. In the test with KKU-M139, the result was inactive.

Consider `C/C1=C\CC(C)(C)/C=C/C(=O)[C@H](C)[C@H](NCc2ccccc2)CC1` (racemic), for which the outcome with KKU100, in the test with KKU-M139, in the test on KKU-M156, in the test on KKU-M213 and in the test with KKU-M214 was inactive.

As for `C/C1=C\CC(C)(C)/C=C/C(O)/C(C)=C/CC1` (racemic), the outcome with KKU100, in the test with KKU-M139, in the test on KKU-M156, with KKU-M213 and in the test on KKU-M214 was inactive.

As to `C/C1=C\CC(C)(C)/C=C/[C@H](O)[C@@]2(C)O[C@H]2CC1` (racemic), the result in the test on KKU100, in the test on KKU-M139, in the test on KKU-M156, with KKU-M213 and with KKU-M214 was inactive.

Turning to `CC(=O)N[C@@H]1CC/C(C)=C/CC(C)(C)/C=C/C(=O)[C@@H]1C` (racemic), the result in the test on KKU100, with KKU-M139, in the test with KKU-M156, in the test on KKU-M213 and with KKU-M214 was inactive.

Regarding `CC(=O)N[C@@H]1CC/C(C)=C/CC(C)(C)/C=C/[C@H](O)[C@@H]1C` (racemic), the outcome with KKU100, in the test with KKU-M139, in the test with KKU-M156, in the test on KKU-M213 and in the test with KKU-M214 was inactive.

On to `CC(=O)N[C@@H]1CC[C@@]2(C)O[C@H]2CC(C)(C)/C=C/C(=O)[C@@H]1C` (racemic), for which the result in the test with KKU100, in the test with KKU-M139, in the test with KKU-M156, in the test with KKU-M213 and in the test with KKU-M214 was inactive.

As for `CC(=O)OC1/C=C/C(C)(C)C/C=C(\C)CC/C=C/1C` (racemic), the result in the test with KKU100, in the test with KKU-M139, with KKU-M156, in the test with KKU-M213 and in the test with KKU-M214 was inactive.

With `C[C@H]1C(=O)/C=C/C(C)(C)C[C@@H]2O[C@]2(C)CC[C@H]1NCc1ccccc1` (racemic), the result in the test on KKU100, with KKU-M139, in the test on KKU-M156, in the test on KKU-M213 and in the test with KKU-M214 was inactive.

`Cc1c2ccncc2c(C)c2c1[nH]c1ccccc12` [ELLIPTECINE]: the half-inhibitory concentration (IC50) came out at 25.2 µM in [1]; 4.5 µM in test [2]; 9.34 µM in test [3]; 1.62 µM in test [4]; 1.01 µM in test [5].

One may read the IC50 as the concentration that gives 50% inhibition.

The values are drawn from ChEMBL document CHEMBL1240410, “Cytotoxicity against cholangiocarcinoma cell lines of zerumbone derivatives” (Eur J Med Chem, 2010).
